Results reported in the EternaBench riboswitch data.

Test system: MS2 coat protein
Assay: apparent Kd, MS2 coat protein; higher = weaker binding; RNA-MaP array; FMN 200 µM where present
In short: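 Each design was made on Illumina sequencing-chip clusters by stalled E. coli RNA polymerase and titrated with SNAP-549-labelled MS2 coat protein from 0.7 or 1.5 nM, doubling to 3 µM, in the absence and then the presence of constant ligand. The buffer was 100 mM Tris-HCl pH 7.5, 80 mM KCl, 4 mM MgCl2, BSA, DTT, yeast tRNA and Tween-20. The apparent Kd is the median of filtered per-cluster fits of binding curves, with green signal normalised to red-channel RNA signal and control-cluster median Fmax.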

[1] = designed as: OFF switch for flavin mononucleotide, no ligand
[2] = ligand present: flavin mononucleotide, designed as: OFF switch for flavin mononucleotide
[3] = designed as: ON switch for flavin mononucleotide, no ligand
[4] = ligand present: flavin mononucleotide, designed as: ON switch for flavin mononucleotide

Row | Sequence | apparent Kd [1] | apparent Kd [2] | apparent Kd [3] | apparent Kd [4]
1 | AUGGUUCGGUCAGGAUAUCGUAGAUUGAAUAGUAUGAUUUACAUGAGGAUCACCCAUGUUACAUACGAGAAGGGACCGAAUCAU | 15.5 nM | 10.4 nM |  | 
2 | AUGGUUGUCGUAGGAUAUGUAGGAUAUUCCUACAUGAGGAUCACCCAUGUUCGCAUGGAAGAAGGACGGAAGGACGAUGACCAG |  |  | 452 nM | 163 nM
3 | AUGUAGAACGUAGGAUAUCAAUGAGGAUCACCCUGAGAAGGACGUGAGGACAUGAGGAUCACCCAUGUGGAUCACCCAUGUCAU | 160 nM | 134 nM |  | 
4 | AUGUAGUGCGAAGGAUAUGCGACUGCCUCGGCCGCAGAAGGUCGCACAUGAGGAUCACCCAUGUGCGGUGCAAAGAGUGGUUCU | 111 nM | 76.3 nM |  | 
5 | AUGUCCUGAGGAUAUGGUCCAUUACACAUGAGGAUCACCCAUGUGGGUCUCGCCUGUAGGCCAGAAGGUAGGUCUU | 52.8 nM | 49.5 nM |  | 
6 | AUGUGCCGGUCAGGAUAUCAACCACAUUGGCCAUGAGAAGGGACAGCACAUGAGGAUCACCCAUGUACACGCUGUGCGGAUGGG | 273 nM | 122 nM |  | 
7 | AUGUGGUGCGUAGGAUAUCAUUAAAGAAAACCCUGAGAAGGACGUGAGGACAUGAGGAUCACCCAUGUGGAUCACCCAUGUCAA | 316 nM | 278 nM |  | 
8 | AUGUGUCUUCGCGUCCUGCCCGGACAUGAGGAUCACCCAUGUAGAAGGCGGUGGCAAUGCUAGACCGAGGAUAUACAUGCAAAC | 17.8 nM | 51.3 nM |  | 
9 | AUGUUACAUGAGGAUCACCCAUGUGAGGAUAUGUGUACCCGUAAAAAAGUGUCGGGCCACAGAAGGCAUUUGGA | 47.3 nM | 75 nM |  | 
10 | AUGUUACAUGAGGAUCACCCAUGUGAGGAUAUGUGUACCGGUAAAAAAGUGUUUGGCCACAGAAGGCAUUUGGA | 28.7 nM | 26.9 nM |  | 
11 | AUGUUACAUGAGGAUCACCCAUGUGAGGAUAUGUGUAUCCCUAAAAAAGUGUGGGACCAUAGAAGGCAUUUGGA | 59.1 nM | 64.1 nM |  | 
12 | AUGUUGAGCAGUGUAUUAAGAUCACAUGAGGAUCACCCAUGUAGAAGGCACGAGCUGAUCGCUCGUGAGGAUAUGCAUCACUGC | 7.12 nM | 29.2 nM |  | 
13 | AUGUUGUCAGGAUAUCUUACAUAACAAUCGUUGUUACCAUUGGAGAAGGGACAUGAGGAUCACCCAUGUUAGCC | 20.8 nM | 23 nM |  | 
14 | AUGUUUAAUGCAGGAUAUGAUUAACAUGAGGAUCACCCAUGUGGUGUUGUGAGUAAGGAGAGUGAUCAGAAGGGCAUUUUUUUU |  |  | 592 nM | 540 nM
15 | AUUAAACAUGAGGAUCACCCAUGUAAUAAUAUGGGAGGAUAUGCGAAUUUAAUUAUUUAAGCAGAAGGCCUAAUUA |  |  | 63 nM | 19.2 nM
16 | AUUAAUAAGUAGAAGGACGGAGAGUAUGAAGUCGUAGGAUAUACAUAAGACAUGAGGAUCACCCAUGUAUGUAUUUUGGGUAUG | 12.9 nM | 12.9 nM |  | 
17 | AUUAGGUAAGGAUAUACAUGAGGAUCACCCAUGUAGGUUAACGCAACCGGGUCCGGCUGUAGAAGGUGCAACGU | 32.5 nM | 32.6 nM |  | 
18 | AUUAUAUAGUUAGGAUAUUGAUUAUUAUUUUAACAUGAGGAUCACCCAUGUAGCCUUAUGUAUAACAAGAAGGAACAUUUAUUA | 114 nM | 132 nM |  | 
19 | AUUAUGACCGAGUUAUAGUUCCAAACAUGAGGAUCACCCAUGUAGGAUAUCAGCACGAUAAGUGCUGAGAAGGACAUCUCGGUC | 14.9 nM | 16.1 nM |  | 
20 | AUUAUGUAAGGAUAUCUUACAUGUGACUUCGGUCACUGUUAAGAGAAGGUACAUGAGGAUCACCCAUGUAUAAC | 19.6 nM | 22.4 nM |  | 
21 | AUUAUGUUAGGAUAUGCUUAUGGUGGAUAGUCCAAUAUGGUGCAGAAGGGACAUGAGGAUCACCCAUGUACUGA | 83.2 nM | 90.3 nM |  | 

Row | Sequence | apparent Kd [1] | apparent Kd [2] | apparent Kd [3] | apparent Kd [4]
22 | AUUAUUAAAGUGAGGAUAUCUAGAGCCUCGGCUCUAGAGAAGGCACAUGAGGAUCACCCAUGUCUCAAUUAUUA | 19.1 nM | 56.1 nM |  | 
23 | AUUAUUAAGUUAGGAUAUAGUAAAAUAAUUUAAUUAGAAGGAGCUCACAUGAGGAUCACCCAUGUAAGAGGAUCACCCAUGUAU | 22.3 nM | 16.5 nM |  | 
24 | AUUAUUGACAUAGGAUAUUGUUACAUGAGGAUCACCCAUGUUAUUUGGGAACUAGGAAUAUUUUACAAGAAGGAUGUUGUUACA |  |  | 101 nM | 81.3 nM
25 | AUUAUUUACAUAGGAUAUUGUUACAUGAGGAUCACCCAUGUUUUCAUGGUAUUAAUAUAUUAUUUCAAGAAGGAUGUAGUUACA |  |  | 37.4 nM | 20.9 nM
26 | AUUAUUUUGUAGAAGGACGACUAUUAAUAUAUCGUAGGAUAUACUAUUUACAUGAGGAUCACCCAUGUUUAAAUGGAACAAUGU | 4.99 nM | 6.23 nM |  | 
27 | AUUCCCGGUGUUAGGAUAUCCAACGCCCACGCGAUGGAGAAGGGACAUGAGGAUCACCCAUGUAGAGCUGCAUC | 14.3 nM | 14.5 nM |  | 
28 | AUUGUAGUUGUGAGGAUAUCGUUGAUUUUUUGAAACGAGAAGGCACAUGAGGAUCACCCAUGUUAGUUGUUGGU | 84 nM | 212 nM |  | 
29 | AUUGUGUGAGGAUAUUAGUAGUAGAUAAAUGGAGUUGUAACUGAGAAGGCACAUGAGGAUCACCCAUGUUCCUU | 18.7 nM | 24.6 nM |  | 
30 | AUUUAAAUGUCAGGAUAUGUUAGUUUAUACAUAGUAGAAGGGAUAAUUAUACUCAUGUACAUGAGGAUCACCCAUGUUAAAUCA |  |  | 212 nM | 98.5 nM
31 | AUUUAGAGAGGAUAUAUAAAGUGAAACAUGAGGAUCACCCAUGUAAUUUUAUGGAUGUAAAUAGAAGGCUCAUUUU | 38.2 nM | 29.4 nM |  | 
32 | AUUUAUGGCCAGAAGGACAUGAGGAUCACCCAUGUAGGAUAUGGACGAUUUUGCUCGGCGGUUUGUUUACGAAGCACCGGUGGU |  |  | 12.8 nM | 6.91 nM
33 | AUUUAUUAGUAAGGAUAUACUAGCGAUUAGCUUGUAGAAGGUACAGUCUUAUGUAUAGCAUGUUAACAUGAGGAUCACCCAUGU |  |  | 23.2 nM | 13.1 nM
34 | AUUUGUAACCAGAAGGACAUGAGGAUCACCCAUGUAGGAUAUGGGCUUCUCAGGGCUGAGGAGUGAUCCCACAGGGACUUACGG |  |  | 117 nM | 18 nM
35 | AUUUUUUAUGUAGGAUAUGCUUGUGGUAAGAUAGCAGAAGGACAUGAGGAUCACCCAUGUUAAUGAUAGAGAUUUUAGGUUGGU | 42.6 nM | 69.2 nM |  | 
36 | CAAAGGACAGGAUAUGCGAGGGAGCCCGUGCAGGUCGCCCAACAUGAGGAUCACCCAUGUAGAAGGGUCAAAAC | 32.8 nM | 25.8 nM |  | 
37 | CAACCGUUGCAGAAGGUUAAAUAAAUCAACUUAUGGACAACAUGAGGAUCACCCAUGUUUUUGUUGAAGGAUAUGCAAGGGUUG | 6.25 nM | 5.85 nM |  | 
38 | CAACUGGCACAGAAGGGUGACAUGAGGAUCACCCAUGUAGCGUGGCACUCAGGAGGAGCCACGCCACAGGAUAUGUGCGGGCAC |  |  | 42.3 nM | 78.4 nM
39 | CAAUGGUUCCUUAUACUCUCGUCACAUGAGGAUCACCCAUGUAGAAGGCAGCCGGGCUGUCAGGCUGAGGAUAUACAUUUAAAA | 17.8 nM | 54.9 nM |  | 
40 | CAAUUACAUGAGGAUCACCCAUGUCAGGAUAUGCGAAUUACCAGAUGAAACUUAAUAAGCAGAAGGGACUACAA | 36.3 nM | 49.6 nM |  | 
41 | CAAUUCCGAGGAUAUACAUGAGGAUCACCCAUGUCGGGCCUCAGCGUUUAGCGCCUAAGUAGAAGGUGGGUUUC | 42.9 nM | 40.4 nM |  | 
42 | CAAUUGGCACAGAAGGGUGACAUGAGGAUCACCCAUGUAGCGUGGCACUCAGGAGAAGCCACGCCACAGGAUAUGUGCGGGCAC |  |  | 34.6 nM | 41.6 nM
